Experimental data published in ChEMBL document CHEMBL1122900, “Effects of alkyl and aryl substitution on the myocardial specificity of radioiodinated phosphonium, arsonium, and ammonium cations” (J Med Chem, 1985).
Values belong to the compound of their own block, whether it stands above or below them.

Tests used:
Rattus norvegicus [1] = assay: Evaluated for the distribution of radioactivity in tissues of female Fischer rats liver after 60 minutes intravenous administration; dose/g, range 1.08-2.31; assay type: ADME, organism-based; conditions: in vivo, 1 h
Procedure, shortened: (§1)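 Female Fischer 344 rats (10-12 weeks, 170-200 g), fed ad libitum, got a single iv tail-vein injection under ether anaesthesia of the 125I-labelled cation (2.85-8.38 μCi). The tracer was dissolved in Me2SO, diluted with saline to 1% Me2SO and filtered. At the set times rats were killed by cervical fracture and blood taken by cardiac puncture. Organs were rinsed, blotted, weighed and gamma-counted against injectate standards. Results are %dose/g, mean and range, n=5. Thyroid weight was taken as 7.5 mg/100 g body weight.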

Rattus norvegicus [2] = assay: Evaluated for the distribution of radioactivity in tissues of female Fischer rats kidneys after 5 minutes intravenous administration; dose/g, range 4.78-9.72; assay type: ADME, organism-based, Kidney; conditions: in vivo
Rattus norvegicus [3] = assay: Evaluated for the distribution of radioactivity in tissues of female Fischer rats kidneys after 60 minutes intravenous administration; dose/g, range 0.17-0.25; assay type: ADME, organism-based, Kidney; conditions: in vivo, 1 h
Rattus norvegicus [4] = assay: Evaluated for the distribution of radioactivity in tissues of female Fischer rats thyroid after 60 minutes intravenous administration; dose/g, range 5-12; assay type: ADME, organism-based, Thyroid gland; conditions: in vivo, 1 h; procedure, shortened: as §1
Rattus norvegicus [5] = assay: Evaluated for the distribution of radioactivity in tissues of female Fischer rats lungs after 5 minutes intravenous administration; dose/g, range 0.51-0.66; assay type: ADME, organism-based, Lung; conditions: in vivo; procedure, shortened: as §1
Rattus norvegicus [6] = assay: Evaluated for the distribution of radioactivity in tissues of female Fischer rats lungs after 60 minutes intravenous administration; dose/g, range 0.28-0.33; assay type: ADME, organism-based, Lung; conditions: in vivo, 1 h; procedure, shortened: as §1
Rattus norvegicus [7] = assay: Evaluated for the distribution of radioactivity in tissues of female Fischer rats blood after 30 minutes intravenous administration; dose/g, range 0.07-0.09; assay type: ADME, organism-based; conditions: in vivo, 0.5 h
Rattus norvegicus [8] = assay: Evaluated for the distribution of radioactivity in tissues of female Fischer rats blood after 5 minutes intravenous administration; dose/g, range 0.10-0.14; assay type: ADME, organism-based; conditions: in vivo
Rattus norvegicus [9] = assay: Evaluated for the distribution of radioactivity in tissues of female Fischer rats thyroid after 30 minutes intravenous administration; dose/g, range 4-7; assay type: ADME, organism-based, Thyroid gland; conditions: in vivo, 0.5 h; procedure, shortened: as §1
Rattus norvegicus [10] = assay: Evaluated for the distribution of radioactivity in tissues of female Fischer rats thyroid after 5 minutes intravenous administration; dose/g, range 5-8; assay type: ADME, organism-based, Thyroid gland; conditions: in vivo; procedure, shortened: as §1
Rattus norvegicus [11] = assay: Evaluated for the distribution of radioactivity in tissues of female Fischer rats lungs after 30 minutes intravenous administration.; dose/g, range 0.34-0.47; assay type: ADME, organism-based, Lung; conditions: in vivo, 0.5 h; procedure, shortened: as §1
Rattus norvegicus [12] = assay: Evaluated for the distribution of radioactivity in tissues of female Fischer rats blood after 60 minutes intravenous administration; dose/g, range 0.08-0.09; assay type: ADME, organism-based; conditions: in vivo, 1 h
Rattus norvegicus [13] = assay: Evaluated for the distribution of radioactivity in tissues of female Fischer rats heart after 30 minutes intravenous administration; dose/g, range 0.95-1.44; assay type: ADME, organism-based; conditions: in vivo, 0.5 h
Rattus norvegicus [14] = assay: Evaluated for the distribution of radioactivity in tissues of female Fischer rats kidneys after 30 minutes intravenous administration; dose/g, range 0.24-0.31; assay type: ADME, organism-based, Kidney; conditions: in vivo, 0.5 h
Rattus norvegicus [15] = assay: Evaluated for the distribution of radioactivity in tissues of female Fischer rats heart after 5 minutes intravenous administration; dose/g, range 0.90-1.46; assay type: ADME, organism-based; conditions: in vivo
Rattus norvegicus [16] = assay: Evaluated for the distribution of radioactivity in tissues of female Fischer rats heart after 60 minutes intravenous administration; dose/g, range 1.05-1.57; assay type: ADME, organism-based; conditions: in vivo, 1 h
Rattus norvegicus [17] = assay: Evaluated for the distribution of radioactivity in tissues of female Fischer rats liver after 30 minutes intravenous administration; dose/g, range 2.30-3.12; assay type: ADME, organism-based; conditions: in vivo, 0.5 h
Rattus norvegicus [18] = assay: Evaluated for the distribution of radioactivity in tissues of female Fischer rats liver after 5 minutes intravenous administration; dose/g, range 4.12-6.30; assay type: ADME, organism-based; conditions: in vivo; procedure, shortened: as §1
Rattus norvegicus [19] = assay: Evaluated for the distribution of radioactivity in tissues of female Fischer rats liver after 60 minutes intravenous administration; dose/g, range 0.44-0.54; assay type: ADME, organism-based; conditions: in vivo, 1 h; procedure, shortened: as §1
Rattus norvegicus [20] = assay: Evaluated for the distribution of radioactivity in tissues of female Fischer rats lungs after 5 minutes intravenous administration; dose/g, range 1.41-2.17; assay type: ADME, organism-based, Lung; conditions: in vivo
Rattus norvegicus [21] = assay: Evaluated for the distribution of radioactivity in tissues of female Fischer rats lungs after 60 minutes intravenous administration; dose/g, range 1.07-1.26; assay type: ADME, organism-based, Lung; conditions: in vivo, 1 h; procedure, shortened: as §1
Rattus norvegicus [22] = assay: Evaluated for the distribution of radioactivity in tissues of female Fischer rats blood after 30 minutes intravenous administration; dose/g, range 0.10-0.13; assay type: ADME, organism-based; conditions: in vivo, 0.5 h
Rattus norvegicus [23] = assay: Evaluated for the distribution of radioactivity in tissues of female Fischer rats thyroid after 30 minutes intravenous administration; dose/g, range 26-40; assay type: ADME, organism-based, Thyroid gland; conditions: in vivo, 0.5 h
Rattus norvegicus [24] = assay: Evaluated for the distribution of radioactivity in tissues of female Fischer rats thyroid after 5 minutes intravenous administration; dose/g, range 26-49; assay type: ADME, organism-based, Thyroid gland; conditions: in vivo
Rattus norvegicus [25] = assay: Evaluated for the distribution of radioactivity in tissues of female Fischer rats thyroid after 60 minutes intravenous administration; dose/g, range 26-42; assay type: ADME, organism-based, Thyroid gland; conditions: in vivo, 1 h; procedure, shortened: as §1
Rattus norvegicus [26] = assay: Evaluated for the distribution of radioactivity in tissues of female Fischer rats blood after 5 minutes intravenous administration; dose/g, range 0.27-0.33; assay type: ADME, organism-based; conditions: in vivo
Rattus norvegicus [27] = assay: Evaluated for the distribution of radioactivity in tissues of female Fischer rats lungs after 30 minutes intravenous administration; dose/g, range 0.91-1.74; assay type: ADME, organism-based, Lung; conditions: in vivo, 0.5 h
Rattus norvegicus [28] = assay: Evaluated for the distribution of radioactivity in tissues of female Fischer rats blood after 60 minutes intravenous administration; dose/g, range 0.12-0.14; assay type: ADME, organism-based; conditions: in vivo, 1 h
Rattus norvegicus [29] = assay: Evaluated for the distribution of radioactivity in tissues of female Fischer rats heart after 60 minutes intravenous administration; dose/g, range 3.51-5.44; assay type: ADME, organism-based; conditions: in vivo, 1 h
Rattus norvegicus [30] = assay: Evaluated for the distribution of radioactivity in tissues of female Fischer rats kidneys after 30 minutes intravenous administration; dose/g, range 8.28-10.72; assay type: ADME, organism-based, Kidney; conditions: in vivo, 0.5 h
Rattus norvegicus [31] = assay: Evaluated for the distribution of radioactivity in tissues of female Fischer rats kidneys after 5 minutes intravenous administration; dose/g, range 1.04-2.56; assay type: ADME, organism-based, Kidney; conditions: in vivo
Rattus norvegicus [32] = assay: Evaluated for the distribution of radioactivity in tissues of female Fischer rats heart after 30 minutes intravenous administration; dose/g, range 3.17-4.70; assay type: ADME, organism-based; conditions: in vivo, 0.5 h
Rattus norvegicus [33] = assay: Evaluated for the distribution of radioactivity in tissues of female Fischer rats heart after 5 minutes intravenous administration; dose/g, range 3.80-5.74; assay type: ADME, organism-based; conditions: in vivo
Rattus norvegicus [34] = assay: Evaluated for the distribution of radioactivity in tissues of female Fischer rats liver after 30 minutes intravenous administration; dose/g, range 0.55-0.71; assay type: ADME, organism-based; conditions: in vivo, 0.5 h
Rattus norvegicus [35] = assay: Evaluated for the distribution of radioactivity in tissues of female Fischer rats liver after 5 minutes intravenous administration; dose/g, range 1.04-2.56; assay type: ADME, organism-based; conditions: in vivo
Rattus norvegicus [36] = assay: Evaluated for the distribution of radioactivity in tissues of female Fischer rats kidneys after 60 minutes intravenous administration; dose/g, range 5.67-8.41; assay type: ADME, organism-based, Kidney; conditions: in vivo, 1 h

Distribution (Rattus norvegicus [1]): 1.55% | Distribution (Rattus norvegicus [2]): 7.46% | Distribution (Rattus norvegicus [3]): 0.21% | Distribution (Rattus norvegicus [4]): 9% | Distribution (Rattus norvegicus [5]): 0.57% | Distribution (Rattus norvegicus [6]): 0.29% | Distribution (Rattus norvegicus [7]): 0.08% | Distribution (Rattus norvegicus [8]): 0.12% | Distribution (Rattus norvegicus [9]): 5% | Distribution (Rattus norvegicus [10]): 6% | Distribution (Rattus norvegicus [11]): 0.39% | Distribution (Rattus norvegicus [12]): 0.09% | Distribution (Rattus norvegicus [13]): 1.11% | Distribution (Rattus norvegicus [14]): 0.27% | Distribution (Rattus norvegicus [15]): 1.12% | Distribution (Rattus norvegicus [16]): 1.21% | Distribution (Rattus norvegicus [17]): 2.76% | Distribution (Rattus norvegicus [18]): 5.16%
Structure (SMILES): CC[N+](CC)(CC)CCC/C=C/I.[I-]

Distribution (Rattus norvegicus [19]): 0.49% | Distribution (Rattus norvegicus [20]): 1.72% | Distribution (Rattus norvegicus [21]): 1.18% | Distribution (Rattus norvegicus [22]): 0.12% | Distribution (Rattus norvegicus [23]): 31% | Distribution (Rattus norvegicus [24]): 37% | Distribution (Rattus norvegicus [25]): 33% | Distribution (Rattus norvegicus [26]): 0.29% | Distribution (Rattus norvegicus [27]): 1.28% | Distribution (Rattus norvegicus [28]): 0.14% | Distribution (Rattus norvegicus [29]): 4.19% | Distribution (Rattus norvegicus [30]): 9.36% | Distribution (Rattus norvegicus [31]): 1.48% | Distribution (Rattus norvegicus [32]): 3.99% | Distribution (Rattus norvegicus [33]): 4.4% | Distribution (Rattus norvegicus [34]): 0.62% | Distribution (Rattus norvegicus [35]): 1.48% | Distribution (Rattus norvegicus [36]): 6.8%
Structure (SMILES): I/C=C/CCC[P+](c1ccccc1)(c1ccccc1)c1ccccc1.[I-]
